Results collected from several papers.
Compare with care: the assays were run in different laboratories.
Target: Serine/threonine-protein kinase BRSK1 (BRSK1, Homo sapiens, UniProt Q8TDC3)
One construct used (Q8TDC3 1-778): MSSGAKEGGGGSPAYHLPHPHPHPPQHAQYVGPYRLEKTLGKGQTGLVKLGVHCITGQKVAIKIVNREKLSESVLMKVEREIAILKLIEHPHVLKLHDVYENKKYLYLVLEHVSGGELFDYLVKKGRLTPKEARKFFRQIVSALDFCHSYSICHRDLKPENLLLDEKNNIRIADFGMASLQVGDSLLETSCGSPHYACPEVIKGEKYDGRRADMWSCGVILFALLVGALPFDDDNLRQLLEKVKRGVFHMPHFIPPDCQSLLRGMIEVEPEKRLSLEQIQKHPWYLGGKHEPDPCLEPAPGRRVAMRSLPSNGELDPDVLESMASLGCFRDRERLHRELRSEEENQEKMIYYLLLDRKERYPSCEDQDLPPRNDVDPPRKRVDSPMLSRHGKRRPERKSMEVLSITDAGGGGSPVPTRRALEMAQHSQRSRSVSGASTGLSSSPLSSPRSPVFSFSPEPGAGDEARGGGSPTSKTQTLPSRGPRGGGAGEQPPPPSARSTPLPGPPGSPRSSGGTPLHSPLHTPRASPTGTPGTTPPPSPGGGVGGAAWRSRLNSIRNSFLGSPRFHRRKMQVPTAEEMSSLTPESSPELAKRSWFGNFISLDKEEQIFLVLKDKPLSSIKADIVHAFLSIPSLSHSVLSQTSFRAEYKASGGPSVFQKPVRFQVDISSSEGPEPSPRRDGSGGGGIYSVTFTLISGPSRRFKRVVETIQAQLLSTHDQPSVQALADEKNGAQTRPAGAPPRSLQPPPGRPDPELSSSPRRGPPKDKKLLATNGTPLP

With `CN(C)c1nccc(-c2cnc3ncccn23)n1` the remaining binding was 100% (binding; 1 µM).
`Nc1ncc2c(n1)-c1c([nH]c3ccc(C#CC4CC4)cc13)CCCC2` has a remaining binding of 87% (binding; competition with immobilised ligand; 1 µM).
For `CS(=O)(=O)c1cc(C2(NC(=O)c3cncc4c3cnn4-c3ccc(F)cc3)CC2)ccn1`, the remaining binding was 74% (cell-free assay; competition with immobilised ligand; 1 µM).
For `CNC(=O)[C@@H]1CC[C@@H](n2c(-c3ccc4cnccc4c3)nc3ccc(C(=O)NCc4cccc(C(N)=O)c4)cc32)C1`, the remaining binding was 100% (binding; competition with immobilised ligand; 1 µM).
With `C[C@@H]1CCN(c2nccc(-c3cnn4ncccc34)n2)C1` the remaining binding was 93% (binding; 1 µM).
For `Cc1c(NC(=O)c2cc(C(N)=O)nc3cc(F)ccc23)c(C(F)(F)F)nn1Cc1ccc(C#N)cc1`, the remaining binding was 100% (cell-free assay; competition with immobilised ligand; 1 µM).
`CCN1CCN(Cc2ccc(C(=O)Nc3ccc(C)c(Oc4ccc5c(c4)CC(=O)N5)c3)cc2C(F)(F)F)CC1` gave a remaining binding of 94% (binding; competition with immobilised ligand; 1 µM).
`O=C(NCC1CCOCC1)c1n[nH]cc1NC(=O)c1c(F)cccc1F` gave a remaining binding of 100% (binding; competition with immobilised ligand; 1 µM).
`CN(c1ccnc(CNc2nc(Nc3ccc4c(c3)CC(=O)N4)ncc2C(F)(F)F)n1)S(C)(=O)=O` has a remaining binding of 43% (cell-free assay; competition with immobilised ligand; 1 µM).
For `O=C(c1ccc(Nc2nccc(-c3cc4ccccc4s3)n2)cc1)N1CCC(N2CCCC2)CC1`, the remaining binding was 61% (binding; competition with immobilised ligand; 1 µM).
With `O=C(O)[C@@H]1[C@@H](Cn2nnc3ccccc3c2=O)CC[C@H]1C(=O)c1ccc(OCCC2CCOCC2)cc1` the remaining binding was 100% (cell-free assay; competition with immobilised ligand; 1 µM).
`O=C(NCCCN1CCOCC1)c1ccc(Nc2ncc(Cl)c(-c3ccc(Cl)s3)n2)cc1` has a remaining binding of 75% (binding; competition with immobilised ligand; 1 µM).
With `c1cncc(-c2cccc(Nc3nccc(NC4CCCCC4)n3)c2)c1` the remaining binding was 84% (binding; competition with immobilised ligand; 10 µM).
The remaining binding of `CO[C@@H](C)c1c(Nc2ccc([C@@H](N(C)C(=O)C3CCS(=O)(=O)CC3)C(F)(F)F)cc2)cnc2cc(Cl)nn12` is reported as 93% (cell-free assay; competition with immobilised ligand; 1 µM).
The remaining binding of `Cc1cnn2ncc(-c3ccnc(N(C)C)n3)c2c1` is reported as 81% (binding; 1 µM).
For `Cc1cnc(Nc2ccc(C(=O)N3CCC(N4CCCC4)CC3)cc2)nc1-c1cc2ccccc2s1`, the remaining binding was 100% (binding; competition with immobilised ligand; 1 µM).
With `c1cnn2ncc(-c3ccnc(N4CCC45COC5)n3)c2c1` the remaining binding was 82% (binding; 1 µM).
The remaining binding of `FC(F)(F)Oc1cccc(-c2cnc3ccc(-c4ccncc4)nn23)c1` is reported as 85% (cell-free assay; competition with immobilised ligand; 5 µM).
The remaining binding of `F[C@@H]1CCN(c2nccc(-c3cnn4ncccc34)n2)C1` is reported as 100% (binding; 1 µM).
`CC(=O)c1c(NS(C)(=O)=O)c2cc(-c3ccc(Cl)cc3)c(-c3ccc(Cl)cc3Cl)nc2n(C)c1=O` has a remaining binding of 99% (cell-free assay; competition with immobilised ligand; 1 µM).
`COc1ccnn2ncc(-c3ccnc(N(C)C)n3)c12` has a remaining binding of 98% (binding; 1 µM).
With `CC(C)CC(=O)N1CCc2nc(-c3ccc(Br)cc3)nc(N(C)Cc3ccccc3)c2C1` the remaining binding was 100% (cell-free assay; competition with immobilised ligand; 0.1 µM).
